Test results from ChEMBL document CHEMBL1125180, “3-Hydroxy-3-methylglutaryl-coenzyme A reductase inhibitors. 8. Side chain ether analogues of lovastatin” (J Med Chem, 1991).

Experiments:
[1] = The relative potency by comparing its IC50 value with that of mevastatin
How it was run: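 Compounds were tested in salt form for intrinsic inhibition of HMG-CoA reductase. Mevastatin (compactin) was run alongside in the same test and set to a relative potency of 100. Each compound's relative potency was derived by comparing its IC50 with that of mevastatin.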

[2] = target: T1, 3-hydroxy-3-methylglutaryl-coenzyme A reductase (Rattus norvegicus, UniProt P51639); test: In vitro inhibitory activity against rat liver HMG-CoA reductase enzyme
T1 sequence (P51639 whole entry): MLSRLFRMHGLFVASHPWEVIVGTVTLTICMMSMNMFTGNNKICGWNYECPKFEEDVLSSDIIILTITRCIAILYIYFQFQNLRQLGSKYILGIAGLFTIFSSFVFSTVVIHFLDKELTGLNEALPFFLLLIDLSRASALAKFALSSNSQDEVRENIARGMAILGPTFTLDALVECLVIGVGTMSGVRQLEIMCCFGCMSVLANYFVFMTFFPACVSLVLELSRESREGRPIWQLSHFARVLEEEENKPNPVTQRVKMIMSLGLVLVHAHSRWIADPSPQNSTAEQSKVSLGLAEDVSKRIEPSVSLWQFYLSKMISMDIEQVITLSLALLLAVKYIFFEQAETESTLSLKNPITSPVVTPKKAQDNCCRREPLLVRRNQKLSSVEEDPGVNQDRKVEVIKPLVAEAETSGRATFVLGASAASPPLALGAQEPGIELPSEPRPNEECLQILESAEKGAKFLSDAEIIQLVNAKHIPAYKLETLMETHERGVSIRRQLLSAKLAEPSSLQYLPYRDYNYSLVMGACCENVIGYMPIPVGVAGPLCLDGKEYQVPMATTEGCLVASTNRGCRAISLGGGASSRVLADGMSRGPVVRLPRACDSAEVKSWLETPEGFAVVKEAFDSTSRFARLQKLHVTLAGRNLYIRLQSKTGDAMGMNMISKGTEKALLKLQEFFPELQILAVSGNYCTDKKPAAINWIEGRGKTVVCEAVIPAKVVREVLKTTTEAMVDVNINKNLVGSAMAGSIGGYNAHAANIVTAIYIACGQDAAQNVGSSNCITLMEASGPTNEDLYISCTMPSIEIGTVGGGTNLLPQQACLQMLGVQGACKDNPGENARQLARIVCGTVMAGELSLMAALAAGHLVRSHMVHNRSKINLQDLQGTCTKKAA

C[C@H]1C=C2C=C[C@H](C)[C@H](CCC3C[C@@H](O)CC(=O)O3)[C@H]2[C@@H](OCc2ccc(F)cc2)C1 (some centres not stated)
Relative potency [1]: 119
IC50 [2]: 4.7 nM

C=CCO[C@H]1C[C@@H](C)C=C2C=C[C@H](C)[C@H](CCC3C[C@@H](O)CC(=O)O3)[C@H]21 (some centres not stated)
Relative potency [1]: 1.5
IC50 [2]: 370 nM

C=C(C)CO[C@H]1C[C@@H](C)C=C2C=C[C@H](C)[C@H](CCC3C[C@@H](O)CC(=O)O3)[C@H]21 (some centres not stated)
Relative potency [1]: 1.5
IC50 [2]: 360 nM

CO[C@H]1C[C@@H](C)C=C2C=C[C@H](C)[C@H](CCC3C[C@@H](O)CC(=O)O3)[C@H]21 (some centres not stated)
Relative potency [1]: 0.2
IC50 [2]: 2810 nM

CC(=O)O[C@H]1C[C@@H](C)C=C2C=C[C@H](C)[C@H](CCC3C[C@@H](O)CC(=O)O3)[C@H]21 (some centres not stated)
Relative potency [1]: 2.1
IC50 [2]: 269 nM

C=CCC(=O)O[C@H]1C[C@@H](C)C=C2C=C[C@H](C)[C@H](CCC3C[C@@H](O)CC(=O)O3)[C@H]21 (some centres not stated)
Relative potency [1]: 187
IC50 [2]: 2.9 nM

C[C@H]1C=C2C=C[C@H](C)[C@H](CCC3C[C@@H](O)CC(=O)O3)[C@H]2[C@@H](OCc2ccc(Cl)cc2)C1 (some centres not stated)
Relative potency [1]: 8.5
IC50 [2]: 170 nM

C[C@H]1C=C2C=C[C@H](C)[C@H](CCC3C[C@@H](O)CC(=O)O3)[C@H]2[C@@H](OCc2ccccc2)C1 (some centres not stated)
Relative potency [1]: 20
IC50 [2]: 27 nM

C[C@H]1C=C2C=C[C@H](C)[C@H](CC[C@@H]3C[C@@H](O)CC(=O)O3)[C@H]2[C@@H](OC(=O)Cc2ccccc2)C1
Relative potency [1]: 29
